According to PMC3668529 (FEBS Open Bio, 2013):
Like-named read-outs stand apart in the source and are kept apart here. One block for each molecule: values may come before it.

Columns and labels:
[1] = ITC demicellization of β-OG with and without co-dissolved inhibitor; format: physicochemical; settings: for CMC / TΔSmic0 / ΔGmic0 / ΔHmic0: absence of rCPT-2
Summary of the method: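 Syringe held 300 mM β-OG with 1% or 7.5% (v/v) DMSO, with or without 0.75 mM inhibitor, in 25 mM Tris/HCl pH 8, 150 mM NaCl, 2 mM TCEP, degassed 10 min. Injected stepwise into buffer. Initial constant heats gave ΔHdemic0 (ΔHmic0 of opposite sign). Curves simulated with a cooperative association model. CMC taken as midpoint, ΔGmic0 = RT lnCMC, ΔCp0 from linear fits of ΔHmic0 versus temperature.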

rCPT-2 [2] = target: T1, rCPT-2 (Rattus norvegicus, UniProt P18886); settings: octanoyl-CoA as substrate, competitive; cited from earlier work
T1 sequence (P18886 26-658): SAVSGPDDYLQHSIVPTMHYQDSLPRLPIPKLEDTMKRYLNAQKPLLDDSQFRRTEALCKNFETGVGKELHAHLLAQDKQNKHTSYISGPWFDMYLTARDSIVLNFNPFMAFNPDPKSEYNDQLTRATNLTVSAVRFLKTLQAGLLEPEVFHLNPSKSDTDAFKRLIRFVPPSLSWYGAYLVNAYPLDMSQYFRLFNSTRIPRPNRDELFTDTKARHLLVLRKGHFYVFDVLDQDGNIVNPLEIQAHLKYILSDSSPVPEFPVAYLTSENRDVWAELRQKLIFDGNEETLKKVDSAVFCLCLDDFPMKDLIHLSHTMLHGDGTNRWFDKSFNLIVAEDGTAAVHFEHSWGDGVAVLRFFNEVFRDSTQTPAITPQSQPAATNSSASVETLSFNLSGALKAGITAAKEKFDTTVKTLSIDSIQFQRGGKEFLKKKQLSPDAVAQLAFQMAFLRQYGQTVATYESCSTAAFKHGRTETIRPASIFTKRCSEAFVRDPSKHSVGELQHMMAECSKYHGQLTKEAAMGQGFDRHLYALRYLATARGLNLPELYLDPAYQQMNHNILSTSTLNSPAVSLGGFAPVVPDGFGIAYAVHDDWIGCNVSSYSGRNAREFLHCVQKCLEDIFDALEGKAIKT

rCPT-2 [3] = target: T1, rCPT-2; experiment: rCPT-2 activity assay, spectrophotometric with DTNB; format: biochemical; settings: diluted lysate, 30 °C, reverse reaction, no additional β-OG
Summary of the method: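 The reverse reaction was run at 30 °C with crude Pichia pastoris lysate (30 nM enzyme) in 25 mM Tris–HCl pH 7.4, 120 mM KCl and 1 mM EDTA, without added β-OG. Substrates were 500 μM carnitine and 80 μM palmitoyl-CoA. Released CoA-SH was detected with DTNB by absorbance at 410 nm (ε 13,600 M−1 cm−1). Inhibitors were titrated from 10 mM DMSO stocks.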

rCPT-2 [4] = target: T1, rCPT-2; experiment: Isothermal titration calorimetry; format: binding
Summary of the method: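 Inhibitor (100–300 μM, from 10 mM DMSO stock, in identical buffer) was injected in 10 μL steps. ΔH0, K and n came from a 1:1 fit, with ΔG0 and ΔS0 calculated. ΔCp0 came from runs at several temperatures. Proton transfer was tested with HEPES, Bicine or Tris buffers at pH 8 and 10 °C, fitting ΔHobs against buffer ionization enthalpy by linear regression.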

rCPT-2 [5] = target: T1, rCPT-2; experiment: Differential scanning calorimetry; format: binding
Summary of the method: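 Thermal unfolding was run by DSC at a scan rate of 30 °C/h. The reference cell held buffer, with a buffer–buffer blank as baseline. Transition midpoints were read from the curves.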

rCPT-2 [6] = target: T1, rCPT-2; experiment: Binding site by X-ray crystallography and manual docking; settings: crystal structures and docking models
Summary of the method: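 Crystals were cryo-protected or oil-exchanged, flash frozen, and data collected at 100 K. Ligands were placed by manual modelling into the structure, then energy-minimised with protein atoms constrained.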

[7] = cited from earlier work

CMC ([1]; 14 °C): 32.8 mM | TΔSmic0 ([1]; 14 °C): 3.27 kcal/mol | ΔGmic0 ([1]; 14 °C): -1.94 kcal/mol | ΔHmic0 ([1]; 14 °C): 1.33 kcal/mol | CMC ([1]; 30 °C): 27.8 mM | TΔSmic0 ([1]; 30 °C): 2.75 kcal/mol | ΔGmic0 ([1]; 30 °C): -2.15 kcal/mol | ΔHmic0 ([1]; 30 °C): 0.60 kcal/mol | CMC ([1]; 37 °C): 28.6 mM | TΔSmic0 ([1]; 37 °C): 2.34 kcal/mol | ΔGmic0 ([1]; 37 °C): -2.18 kcal/mol | ΔHmic0 ([1]; 37 °C): 0.16 kcal/mol | ΔHmic0 ([1]; 45 °C): -0.54 kcal/mol | molar heat capacity change of micelle formation ΔCp0 ([1]; slopes of ΔHmic0 versus temperature, with and without inhibitors): −60 to −90 cal/mol K
Molecule: CCCCCCCCO[C@@H]1O[C@H](CO)[C@@H](O)[C@H](O)[C@H]1O [β-OG, β-octyl glucoside]
Ki (rCPT-2 [2]): 15 mM

Molecule: CCCCCCCCCCCCCCNC(=O)N[C@H](CC(=O)[O-])C[N+](C)(C)C [Inhibitor 4, reference compound]
IC50 (rCPT-2 [3]): 380 nM | Kd (rCPT-2 [4]; ITC, 10 °C, 25 mM Tris/HCl pH 8, 1% β-OG, 1% DMSO): 10.5 ± 3.3 µM | TΔS^0 (rCPT-2 [4]; ITC, 10 °C, Tris/HCl pH 8): -3.3 ± 0.5 kcal/mol | ΔG^0 (rCPT-2 [4]; ITC, 10 °C, Tris/HCl pH 8): -6.5 ± 0.3 kcal/mol | ΔH^0 (rCPT-2 [4]; ITC, 10 °C, Tris/HCl pH 8): -9.8 ± 0.7 kcal/mol | Kd (rCPT-2 [4]; ITC, 37 °C, Tris/HCl pH 8): 20 µM | TΔS^0 (rCPT-2 [4]; ITC, 37 °C, Tris/HCl pH 8): -3.7 kcal/mol | ΔG^0 (rCPT-2 [4]; ITC, 37 °C, Tris/HCl pH 8): -5.9 kcal/mol | ΔH^0 (rCPT-2 [4]; ITC, 37 °C, Tris/HCl pH 8): -9.5 kcal/mol | sign of the reaction enthalpy (rCPT-2 [4]; Tris/HCl pH 8): exothermic | molar heat capacity change ΔCp0 of binding (rCPT-2 [4]; Tris/HCl pH 8, temperature dependence of ΔH^0): 11 cal/mol K | Kd (rCPT-2 [4]; read-out: dissociation constants determined by ITC): 20 µM | effect on the CMC of β-OG ([1]; 7.5% (v/v) DMSO, compared to β-OG alone): slightly increase | CMC ([1]; 14 °C): 35.1 mM | TΔSmic0 ([1]; 14 °C): 3.26 kcal/mol | ΔGmic0 ([1]; 14 °C): -1.90 kcal/mol | CMC ([1]; 25 °C): 31.3 mM | TΔSmic0 ([1]; 25 °C): 2.92 kcal/mol | ΔGmic0 ([1]; 25 °C): -2.04 kcal/mol | ΔHmic0 ([1]; 25 °C): 0.88 kcal/mol | CMC ([1]; 30 °C): 31.0 mM | TΔSmic0 ([1]; 30 °C): 2.66 kcal/mol | ΔGmic0 ([1]; 30 °C): -2.08 kcal/mol | ΔHmic0 ([1]; 30 °C): 0.57 kcal/mol | CMC ([1]; 45 °C): 31.0 mM | TΔSmic0 ([1]; 45 °C): 1.74 kcal/mol | ΔGmic0 ([1]; 45 °C): -2.19 kcal/mol | ΔHmic0 ([1]; 45 °C): -0.45 kcal/mol | midpoint of the thermal unfolding transition of rCPT-2 (rCPT-2 [5]; 14 μM rCPT-2, 100 μM inhibitor): 49.8 °C | total unfolding enthalpy of rCPT-2 (rCPT-2 [5]; interval 30–55 °C, protein in excess of inhibitor): 1270 kcal/mol | stability increase of rCPT-2 (rCPT-2 [5]; with versus without inhibitor): ~3 °C | rCPT-2 (binding site) (rCPT-2 [6]): Acylcarnitine site

Molecule: cinnamycin
binding constants of the PE–cinnamycin complex, times smaller in the β-OG environment [7]: 10–100 times | free energy of binding ΔG^0, less negative in β-OG micelles than in the aqueous phase [7]: 1 to 2.5 kcal/mol
